Assay results: ChEMBL document CHEMBL3797186, “Single Residue Substitutions That Confer Voltage-Gated Sodium Ion Channel Subtype Selectivity in the NaV1.7 Inhibitory Peptide GpTx-1” (J Med Chem, 2016)
Positions of bridges follow the written chain, without caps; N, C: chain ends. Residues, ends and D or L forms follow the SMILES beside them.

Experiments:
[1] = target: Sodium channel protein type 9 subunit alpha (Homo sapiens, UniProt Q15858); assay: Inhibition of human Nav1.7 expressed in HEK293 cells assessed as inward peak current by ion-works quattro patch clamp electrophysiology method; format: cell-based
[2] = target: Sodium channel protein type 5 subunit alpha (Homo sapiens, UniProt Q14524); assay: Inhibition of human Nav1.5 expressed in HEK293 cells assessed as inward peak current by ion-works quattro patch clamp electrophysiology method; format: cell-based
Method in brief: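 Stable HEK293 line expressing human NaV1.5, recorded by population patch clamp on the IonWorks Quattro.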

Sequence of Sodium channel protein type 9 subunit alpha (Q15858 whole entry): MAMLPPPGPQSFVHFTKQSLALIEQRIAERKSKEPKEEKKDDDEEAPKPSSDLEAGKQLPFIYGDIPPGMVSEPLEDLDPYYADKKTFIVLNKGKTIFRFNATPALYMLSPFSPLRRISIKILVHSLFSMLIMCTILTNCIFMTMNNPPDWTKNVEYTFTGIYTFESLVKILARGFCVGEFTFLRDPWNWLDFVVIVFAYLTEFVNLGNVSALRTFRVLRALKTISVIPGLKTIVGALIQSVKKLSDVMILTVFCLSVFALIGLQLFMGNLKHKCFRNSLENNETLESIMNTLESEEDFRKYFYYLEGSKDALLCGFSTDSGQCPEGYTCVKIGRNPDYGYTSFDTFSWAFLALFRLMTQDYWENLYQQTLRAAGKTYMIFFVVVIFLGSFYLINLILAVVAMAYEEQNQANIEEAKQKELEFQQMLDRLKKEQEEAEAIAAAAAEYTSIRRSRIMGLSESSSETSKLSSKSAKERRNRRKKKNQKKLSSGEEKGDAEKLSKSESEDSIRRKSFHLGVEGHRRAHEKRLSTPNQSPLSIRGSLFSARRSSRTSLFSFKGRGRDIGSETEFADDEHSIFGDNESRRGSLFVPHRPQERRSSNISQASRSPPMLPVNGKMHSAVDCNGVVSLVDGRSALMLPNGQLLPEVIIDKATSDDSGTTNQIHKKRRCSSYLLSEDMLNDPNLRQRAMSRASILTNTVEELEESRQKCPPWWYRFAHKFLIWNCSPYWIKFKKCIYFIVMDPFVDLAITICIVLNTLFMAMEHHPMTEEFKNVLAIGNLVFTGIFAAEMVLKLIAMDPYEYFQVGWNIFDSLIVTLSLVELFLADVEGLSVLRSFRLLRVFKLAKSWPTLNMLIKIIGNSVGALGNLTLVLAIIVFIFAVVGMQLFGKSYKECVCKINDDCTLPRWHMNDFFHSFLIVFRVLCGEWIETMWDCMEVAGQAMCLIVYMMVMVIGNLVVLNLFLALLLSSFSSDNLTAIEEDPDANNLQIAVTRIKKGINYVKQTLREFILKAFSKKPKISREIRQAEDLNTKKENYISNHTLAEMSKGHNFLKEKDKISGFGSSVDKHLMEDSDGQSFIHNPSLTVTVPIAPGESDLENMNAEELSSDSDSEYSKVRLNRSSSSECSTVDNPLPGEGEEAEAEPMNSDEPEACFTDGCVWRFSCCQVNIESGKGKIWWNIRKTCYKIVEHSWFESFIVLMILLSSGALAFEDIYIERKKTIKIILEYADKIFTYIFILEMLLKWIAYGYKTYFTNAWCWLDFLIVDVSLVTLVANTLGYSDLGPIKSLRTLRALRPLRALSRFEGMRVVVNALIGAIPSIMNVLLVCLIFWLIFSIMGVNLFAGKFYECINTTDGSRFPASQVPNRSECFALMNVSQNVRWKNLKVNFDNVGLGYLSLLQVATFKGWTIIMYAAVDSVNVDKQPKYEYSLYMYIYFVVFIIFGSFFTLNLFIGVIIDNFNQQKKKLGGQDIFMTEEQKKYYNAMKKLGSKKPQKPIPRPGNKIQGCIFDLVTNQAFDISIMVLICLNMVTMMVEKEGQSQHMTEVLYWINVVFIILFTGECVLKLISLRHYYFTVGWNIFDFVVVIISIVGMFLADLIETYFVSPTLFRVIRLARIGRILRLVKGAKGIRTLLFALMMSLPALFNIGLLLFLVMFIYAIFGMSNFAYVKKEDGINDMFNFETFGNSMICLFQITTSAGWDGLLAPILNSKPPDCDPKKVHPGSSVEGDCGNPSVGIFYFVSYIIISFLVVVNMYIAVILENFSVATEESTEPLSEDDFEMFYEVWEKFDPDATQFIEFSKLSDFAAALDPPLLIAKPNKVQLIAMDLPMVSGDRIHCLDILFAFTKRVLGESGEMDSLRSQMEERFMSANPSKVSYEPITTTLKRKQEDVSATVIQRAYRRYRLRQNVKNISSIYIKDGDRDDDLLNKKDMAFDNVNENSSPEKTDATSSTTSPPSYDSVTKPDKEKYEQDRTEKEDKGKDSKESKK
Sequence of Sodium channel protein type 5 subunit alpha (Q14524 whole entry): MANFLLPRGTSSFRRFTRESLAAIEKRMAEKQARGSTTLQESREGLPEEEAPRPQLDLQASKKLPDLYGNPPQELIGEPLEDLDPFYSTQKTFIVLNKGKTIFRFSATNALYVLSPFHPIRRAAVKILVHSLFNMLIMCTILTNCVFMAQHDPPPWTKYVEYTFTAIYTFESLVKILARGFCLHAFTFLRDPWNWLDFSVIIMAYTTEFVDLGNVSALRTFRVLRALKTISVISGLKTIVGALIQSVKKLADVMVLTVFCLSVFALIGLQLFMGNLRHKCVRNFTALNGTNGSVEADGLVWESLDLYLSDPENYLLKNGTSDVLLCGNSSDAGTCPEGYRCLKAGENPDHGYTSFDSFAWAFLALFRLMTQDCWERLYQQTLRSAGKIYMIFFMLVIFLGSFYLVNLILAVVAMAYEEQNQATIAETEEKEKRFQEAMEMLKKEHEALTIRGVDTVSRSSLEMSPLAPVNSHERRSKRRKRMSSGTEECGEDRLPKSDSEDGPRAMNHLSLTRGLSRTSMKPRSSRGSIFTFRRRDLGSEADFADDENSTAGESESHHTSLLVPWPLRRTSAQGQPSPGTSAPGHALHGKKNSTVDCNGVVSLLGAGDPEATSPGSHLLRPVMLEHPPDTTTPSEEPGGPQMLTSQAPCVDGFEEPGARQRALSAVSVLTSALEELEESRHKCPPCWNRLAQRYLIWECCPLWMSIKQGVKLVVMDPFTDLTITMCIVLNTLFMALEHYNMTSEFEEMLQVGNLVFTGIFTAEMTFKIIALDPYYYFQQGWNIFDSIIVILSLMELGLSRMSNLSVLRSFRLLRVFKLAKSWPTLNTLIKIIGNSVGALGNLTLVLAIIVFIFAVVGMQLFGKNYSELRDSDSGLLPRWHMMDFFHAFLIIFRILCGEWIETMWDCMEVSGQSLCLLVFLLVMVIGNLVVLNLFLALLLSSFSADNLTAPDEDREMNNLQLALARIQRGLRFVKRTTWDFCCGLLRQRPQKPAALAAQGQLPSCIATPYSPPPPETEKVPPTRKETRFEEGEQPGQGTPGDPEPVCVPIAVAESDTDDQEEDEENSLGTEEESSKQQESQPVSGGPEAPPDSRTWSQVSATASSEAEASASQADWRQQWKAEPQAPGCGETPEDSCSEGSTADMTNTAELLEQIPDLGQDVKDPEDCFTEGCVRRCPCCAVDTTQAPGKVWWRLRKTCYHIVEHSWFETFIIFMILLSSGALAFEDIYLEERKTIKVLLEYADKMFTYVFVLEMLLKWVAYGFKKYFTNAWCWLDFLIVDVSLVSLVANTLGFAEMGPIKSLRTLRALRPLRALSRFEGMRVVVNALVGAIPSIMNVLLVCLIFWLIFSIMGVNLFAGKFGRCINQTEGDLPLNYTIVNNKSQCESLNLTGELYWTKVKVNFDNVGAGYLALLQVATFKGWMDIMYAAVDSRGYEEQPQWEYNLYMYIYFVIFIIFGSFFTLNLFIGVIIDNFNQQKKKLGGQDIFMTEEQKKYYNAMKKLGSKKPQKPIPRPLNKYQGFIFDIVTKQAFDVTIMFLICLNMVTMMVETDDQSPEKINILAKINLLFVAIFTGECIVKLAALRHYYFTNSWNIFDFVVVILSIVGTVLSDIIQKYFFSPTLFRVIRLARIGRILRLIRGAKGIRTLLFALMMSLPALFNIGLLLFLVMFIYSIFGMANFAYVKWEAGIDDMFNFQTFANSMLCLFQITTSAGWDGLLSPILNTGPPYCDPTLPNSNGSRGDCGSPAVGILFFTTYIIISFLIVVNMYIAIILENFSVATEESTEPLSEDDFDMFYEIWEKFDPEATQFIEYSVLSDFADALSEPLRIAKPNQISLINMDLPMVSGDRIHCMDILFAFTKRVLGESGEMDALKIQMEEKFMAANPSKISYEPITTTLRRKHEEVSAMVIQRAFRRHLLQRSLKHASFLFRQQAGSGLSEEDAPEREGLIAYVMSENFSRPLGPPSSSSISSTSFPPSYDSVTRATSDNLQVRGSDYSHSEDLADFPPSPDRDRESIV

| Compound | IC50 [1] | IC50 [2] |
| --- | --- | --- |
| CC[C@H](C)[C@@H]1NC(=O)[C@@H]2CSSC[C@@H]3NC(=O)[C@H](C(C)C)NC(=O)[C@H](CC(C)C)NC(=O)[C@H](CC(N)=O)NC(=O)[C@@H]4CCCN4C(=O)[C@H](CCCNC(=N)N)NC(=O)[C@H](CSSC[C@H](NC(=O)[C@@H](N)CC(=O)O)C(=O)N[C@@H](CC(C)C)C(=O)NCC(=O)N[C@@H](Cc4ccccc4)C(=O)N[C@@H](CCSC)C(=O)N[C@@H](CCCNC(=N)N)C(=O)N[C@@H](CCCCN)C(=O)N2)NC(=O)[C@H](CSSC[C@@H](C(=O)N[C@@H](CCC(=O)O)C(=O)N[C@@H](Cc2ccc(O)cc2)C(=O)N[C@H](C(=O)N[C@@H](Cc2ccccc2)C(N)=O)C(C)C)NC(=O)[C@H](Cc2c[nH]c4ccccc24)NC(=O)[C@H](CCCCN)NC(=O)[C@H](Cc2cnc[nH]2)NC(=O)[C@H]([C@@H](C)O)NC(=O)[C@H](CCCNC(=N)N)NC(=O)[C@H](CO)NC3=O)NC(=O)[C@H](CCCCN)NC(=O)[C@H](CC(=O)O)NC(=O)[C@H](CC(N)=O)NC(=O)[C@H](CC(=O)O)NC(=O)[C@@H]2CCCN2C1=O (H-DCLGFMRKCIPDNDKCCRPNLVCSRTHKWCEYVF-NH2; disulfide 2-17, 9-23, 16-30) | > 5 µM | > 5 µM |
| CC[C@H](C)[C@@H]1NC(=O)[C@@H]2CSSC[C@@H]3NC(=O)[C@H](C(C)C)NC(=O)[C@H](CC(C)C)NC(=O)[C@H](CC(N)=O)NC(=O)[C@@H]4CCCN4C(=O)[C@H](CCCNC(=N)N)NC(=O)[C@H](CSSC[C@H](NC(=O)[C@@H](N)CC(=O)O)C(=O)N[C@@H](CC(C)C)C(=O)NCC(=O)N[C@@H](Cc4ccccc4)C(=O)N[C@@H](CCCNC(=N)N)C(=O)N[C@@H](CCCNC(=N)N)C(=O)N[C@@H](CCCCN)C(=O)N2)NC(=O)[C@H](CSSC[C@@H](C(=O)N[C@@H](CCCCN)C(=O)N[C@@H](Cc2ccc(O)cc2)C(=O)N[C@H](C(=O)N[C@@H](Cc2ccccc2)C(N)=O)C(C)C)NC(=O)[C@H](Cc2c[nH]c4ccccc24)NC(=O)[C@H](CCCCN)NC(=O)[C@H](Cc2cnc[nH]2)NC(=O)[C@H]([C@@H](C)O)NC(=O)[C@H](CCCNC(=N)N)NC(=O)[C@H](CO)NC3=O)NC(=O)[C@H](CCCCN)NC(=O)[C@H](CC(=O)O)NC(=O)[C@H](CC(N)=O)NC(=O)[C@H](CC(=O)O)NC(=O)[C@@H]2CCCN2C1=O (H-DCLGFRRKCIPDNDKCCRPNLVCSRTHKWCKYVF-NH2; disulfide 2-17, 9-23, 16-30) | > 4.9 µM | > 5 µM |
| CC[C@H](C)[C@@H]1NC(=O)[C@@H]2CSSC[C@@H]3NC(=O)[C@H](C(C)C)NC(=O)[C@H](CC(C)C)NC(=O)[C@H](CC(N)=O)NC(=O)[C@@H]4CCCN4C(=O)[C@H](CCCNC(=N)N)NC(=O)[C@H](CSSC[C@H](NC(=O)[C@@H](N)CC(=O)O)C(=O)N[C@@H](CC(C)C)C(=O)NCC(=O)N[C@@H](Cc4ccccc4)C(=O)N[C@@H](CCSC)C(=O)N[C@@H](CCCNC(=N)N)C(=O)N[C@@H](CCCCN)C(=O)N2)NC(=O)[C@H](CSSC[C@@H](C(=O)N[C@@H](CCCCN)C(=O)N[C@@H](Cc2ccc(O)cc2)C(=O)N[C@H](C(=O)N[C@@H](Cc2ccccc2)C(N)=O)C(C)C)NC(=O)[C@H](Cc2c[nH]c4ccccc24)NC(=O)[C@H](CCCCN)NC(=O)[C@H](Cc2cnc[nH]2)NC(=O)[C@H](CCC(=O)O)NC(=O)[C@H](CCCNC(=N)N)NC(=O)[C@H](CO)NC3=O)NC(=O)[C@H](CCCCN)NC(=O)[C@H](CC(=O)O)NC(=O)[C@H](CC(N)=O)NC(=O)[C@H](CC(=O)O)NC(=O)[C@@H]2CCCN2C1=O (H-DCLGFMRKCIPDNDKCCRPNLVCSREHKWCKYVF-NH2; disulfide 2-17, 9-23, 16-30) | 0.69 µM | > 5 µM |
| CC[C@H](C)[C@@H]1NC(=O)[C@@H]2CSSC[C@@H]3NC(=O)[C@H](C(C)C)NC(=O)[C@H](CC(C)C)NC(=O)[C@H](CC(N)=O)NC(=O)[C@@H]4CCCN4C(=O)[C@H](CCCNC(=N)N)NC(=O)[C@H](CSSC[C@H](NC(=O)[C@@H](N)CC(=O)O)C(=O)N[C@@H](CC(C)C)C(=O)NCC(=O)N[C@@H](Cc4ccccc4)C(=O)N[C@@H](CCSC)C(=O)N[C@@H](CCCNC(=N)N)C(=O)N[C@@H](CCCCN)C(=O)N2)NC(=O)[C@H](CSSC[C@@H](C(=O)N[C@@H](CCCCN)C(=O)N[C@@H](Cc2ccc(O)cc2)C(=O)N[C@H](C(=O)N[C@@H](Cc2c[nH]c4ccccc24)C(N)=O)C(C)C)NC(=O)[C@H](Cc2c[nH]c4ccccc24)NC(=O)[C@H](CCCCN)NC(=O)[C@H](Cc2c[nH]cn2)NC(=O)[C@H]([C@@H](C)O)NC(=O)[C@H](CCCNC(=N)N)NC(=O)[C@H](CO)NC3=O)NC(=O)[C@H](CCCCN)NC(=O)[C@H](CC(=O)O)NC(=O)[C@H](CC(N)=O)NC(=O)[C@H](CC(=O)O)NC(=O)[C@@H]2CCCN2C1=O (H-DCLGFMRKCIPDNDKCCRPNLVCSRTHKWCKYVW-NH2; disulfide 2-17, 9-23, 16-30) | 0.27 µM | > 5 µM |
| CC[C@H](C)[C@@H]1NC(=O)[C@H]2CSSC[C@H]3NC(=O)[C@H](C(C)C)NC(=O)[C@H](CC(C)C)NC(=O)[C@H](CC(N)=O)NC(=O)[C@@H]4CCCN4C(=O)[C@H](CCCNC(=N)N)NC(=O)[C@H](CSSC[C@H](NC(=O)[C@@H](N)CC(=O)O)C(=O)N[C@@H](CC(C)C)C(=O)NCC(=O)N[C@@H](Cc4ccccc4)C(=O)N[C@@H](CCSC)C(=O)N[C@@H](CCCNC(=N)N)C(=O)N[C@@H](CCCCN)C(=O)N2)NC(=O)[C@@H](CSSC[C@@H](C(=O)N[C@@H](C)C(=O)N[C@@H](Cc2ccc(O)cc2)C(=O)N[C@H](C(=O)N[C@@H](Cc2ccccc2)C(N)=O)C(C)C)NC(=O)[C@H](Cc2c[nH]c4ccccc24)NC(=O)[C@H](CCCCN)NC(=O)[C@H](Cc2cnc[nH]2)NC(=O)[C@H]([C@@H](C)O)NC(=O)[C@H](CCCNC(=N)N)NC(=O)[C@H](CO)NC3=O)NC(=O)[C@H](CCCCN)NC(=O)[C@H](CC(=O)O)NC(=O)[C@H](CC(N)=O)NC(=O)[C@H](CC(=O)O)NC(=O)[C@@H]2CCCN2C1=O | > 5 µM | > 5 µM |
| CC[C@H](C)[C@@H]1NC(=O)[C@@H]2CSSC[C@@H]3NC(=O)[C@H](C(C)C)NC(=O)[C@H](CC(C)C)NC(=O)[C@H](CC(N)=O)NC(=O)[C@@H]4CCCN4C(=O)[C@H](CCCNC(=N)N)NC(=O)[C@H](CSSC[C@H](NC(=O)[C@@H](N)CC(=O)O)C(=O)N[C@@H](CC(C)C)C(=O)NCC(=O)N[C@@H](Cc4ccccc4)C(=O)N[C@@H](CCSC)C(=O)N[C@@H](CCCNC(=N)N)C(=O)N[C@@H](CCCCN)C(=O)N2)NC(=O)[C@H](CSSC[C@@H](C(=O)N[C@@H](CCCCN)C(=O)N[C@@H](Cc2ccc(O)cc2)C(=O)N[C@H](C(=O)N[C@@H](Cc2ccccc2)C(N)=O)C(C)C)NC(=O)[C@H](Cc2c[nH]c4ccccc24)NC(=O)[C@H](CCCCN)NC(=O)[C@H](Cc2cnc[nH]2)NC(=O)[C@H](CCCNC(=N)N)NC(=O)[C@H](CCCNC(=N)N)NC(=O)[C@H](CO)NC3=O)NC(=O)[C@H](CCCCN)NC(=O)[C@H](CC(=O)O)NC(=O)[C@H](CC(N)=O)NC(=O)[C@H](CC(=O)O)NC(=O)[C@@H]2CCCN2C1=O (H-DCLGFMRKCIPDNDKCCRPNLVCSRRHKWCKYVF-NH2; disulfide 2-17, 9-23, 16-30) | 0.04 µM | 3.5 µM |
| CC[C@H](C)[C@@H]1NC(=O)[C@@H]2CSSC[C@@H]3NC(=O)[C@H](C(C)C)NC(=O)[C@H](CC(C)C)NC(=O)[C@H](CC(N)=O)NC(=O)[C@@H]4CCCN4C(=O)[C@H](CCCNC(=N)N)NC(=O)[C@H](CSSC[C@H](NC(=O)[C@@H](N)CC(=O)O)C(=O)N[C@@H](CC(C)C)C(=O)NCC(=O)N[C@@H](Cc4ccccc4)C(=O)N[C@@H](CCSC)C(=O)N[C@@H](CCCNC(=N)N)C(=O)N[C@@H](CCCCN)C(=O)N2)NC(=O)[C@H](CSSC[C@@H](C(=O)N[C@@H](CCCCN)C(=O)N[C@@H](Cc2ccc(O)cc2)C(=O)N[C@H](C(=O)N[C@@H](Cc2ccccc2)C(N)=O)C(C)C)NC(=O)[C@H](Cc2c[nH]c4ccccc24)NC(=O)[C@H](CCCCN)NC(=O)[C@H](Cc2cnc[nH]2)NC(=O)[C@H]([C@@H](C)O)NC(=O)[C@H](CCCNC(=N)N)NC(=O)[C@H](CO)NC3=O)NC(=O)[C@H](CCCCN)NC(=O)[C@H](CC(=O)O)NC(=O)[C@H](Cc2c[nH]c3ccccc23)NC(=O)[C@H](CC(=O)O)NC(=O)[C@@H]2CCCN2C1=O (H-DCLGFMRKCIPDWDKCCRPNLVCSRTHKWCKYVF-NH2; disulfide 2-17, 9-23, 16-30) | 0.08 µM | > 5 µM |
| CC[C@H](C)[C@@H]1NC(=O)[C@@H]2CSSC[C@@H]3NC(=O)[C@H](C(C)C)NC(=O)[C@H](CC(C)C)NC(=O)[C@H](CC(N)=O)NC(=O)[C@@H]4CCCN4C(=O)[C@H](CCCNC(=N)N)NC(=O)[C@H](CSSC[C@H](NC(=O)[C@@H](N)CC(=O)O)C(=O)N[C@@H](CC(C)C)C(=O)NCC(=O)N[C@@H](Cc4ccccc4)C(=O)N[C@@H](CCSC)C(=O)N[C@@H](CCCNC(=N)N)C(=O)N[C@@H](CCCCN)C(=O)N2)NC(=O)[C@H](CSSC[C@@H](C(=O)N[C@@H](CCCCN)C(=O)N[C@@H](Cc2ccc(O)cc2)C(=O)N[C@H](C(=O)N[C@@H](Cc2ccccc2)C(N)=O)C(C)C)NC(=O)[C@H](Cc2c[nH]c4ccccc24)NC(=O)[C@H](CCCCN)NC(=O)[C@H](Cc2c[nH]cn2)NC(=O)[C@H]([C@@H](C)O)NC(=O)[C@H](CCC(=O)O)NC(=O)[C@H](CO)NC3=O)NC(=O)[C@H](CCCCN)NC(=O)[C@H](CC(=O)O)NC(=O)[C@H](CC(N)=O)NC(=O)[C@H](CC(=O)O)NC(=O)[C@@H]2CCCN2C1=O (H-DCLGFMRKCIPDNDKCCRPNLVCSETHKWCKYVF-NH2; disulfide 2-17, 9-23, 16-30) | 0.72 µM | > 5 µM |
